The test system of assay [1] is HeLa. Briefly: Cytotoxic concentration against uninfected H1HeLa cell line. The assay is classed as functional. The note with it: Homo sapiens.
The target in assay [2] is T1, Human rhinovirus A protease (Human rhinovirus sp.) (UniProt Q4U254).
T1 sequence (whole entry): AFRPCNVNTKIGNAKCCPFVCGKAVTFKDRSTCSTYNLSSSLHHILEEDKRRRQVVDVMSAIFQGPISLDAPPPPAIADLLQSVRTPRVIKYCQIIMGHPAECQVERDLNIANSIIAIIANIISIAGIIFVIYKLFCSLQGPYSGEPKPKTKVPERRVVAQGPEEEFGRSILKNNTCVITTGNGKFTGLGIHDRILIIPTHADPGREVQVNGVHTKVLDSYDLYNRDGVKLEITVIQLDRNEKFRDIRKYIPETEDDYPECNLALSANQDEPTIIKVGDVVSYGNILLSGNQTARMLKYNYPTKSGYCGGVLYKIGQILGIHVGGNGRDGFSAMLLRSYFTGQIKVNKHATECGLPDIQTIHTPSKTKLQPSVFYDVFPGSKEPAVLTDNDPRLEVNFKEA
Kind of assay: The compound was tested for the inhibitory activity against human rhinovirus-14 3C Protease. The procedure, abridged: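 HRV-14 3C protease was exposed to the irreversible inhibitor. Inactivation was expressed as the second-order rate constant kobs/[I] in M-1 s-1.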

The test system of assay [3] is HeLa. Briefly: Compound was tested for the antirhinoviral activity against human rhinovirus (HRV-14) infected H1HeLa cells. The assay is classed as functional, cell-based.
Assay [4] relates to HeLa. Kind of assay: (§1) Tested for antirhinoviral activity of compound against HRV 39 infected H1HeLa cells; Cytotoxicity at > 10 uM. It counts as functional, cell-based. The note with it: Homo sapiens.
In assay [5] the test system is HeLa. Kind of assay: (§2) Tested for antirhinoviral activity of compound against HRV 3 infected H1HeLa cells; Cytotoxicity at > 10 uM. It counts as functional, cell-based. The note with it: Homo sapiens.
The test system of assay [6] is HeLa. Briefly: (§3) Tested for antirhinoviral activity of compound against HRV 14 infected H1HeLa cells; Cytotoxicity at > 10 uM. The conditions noted are these: Homo sapiens. The assay is classed as functional.
The subject of assay [7] is HeLa. Kind of assay: (§4) Tested for antirhinoviral activity of compound against HRV 25 infected H1HeLa cells; Cytotoxicity at > 10 uM. The conditions noted are these: Homo sapiens. It counts as functional, cell-based.
Assay [8] deals with HeLa. Briefly: (§5) Tested for antirhinoviral activity of compound against HRV 10 infected H1HeLa cells; Cytotoxicity at > 10 uM. It counts as functional, cell-based. The note with it: Homo sapiens.
Assay [9] has as its system HeLa. Kind of assay: Tested for antirhinoviral activity of compound against HRV 9 infected H1HeLa cells. The assay is classed as functional, cell-based. The conditions noted are these: Homo sapiens.
Assay [10] relates to HeLa. Briefly: (§6) Tested for antirhinoviral activity of compound against HRV 87 infected H1HeLa cells; Cytotoxicity at > 10 uM. It counts as functional. The note with it: Homo sapiens.
In assay [11] the test system is HeLa. Briefly: (§7) Tested for antirhinoviral activity of compound against HRV 16 infected H1HeLa cells; Cytotoxicity at > 10 uM. The note with it: Homo sapiens. The assay is classed as functional, cell-based.
In assay [12] the test system is HeLa. The description is as §7. It counts as functional. The note with it: Homo sapiens.
For assay [13], the system named is HeLa. The assay is described as §2. It counts as functional. The conditions noted are these: Homo sapiens.
The subject of assay [14] is HeLa. The assay is described as §4. It counts as functional. The note with it: Homo sapiens.
The test system of assay [15] is HeLa. The assay is described as §3. It counts as functional, cell-based. The note with it: Homo sapiens.
In assay [16] the test system is HeLa. The assay is described as §5. The assay is classed as functional. The conditions noted are these: Homo sapiens.
For assay [17], the system named is HeLa. Briefly: (§8) Tested for antirhinoviral activity of compound against HRV 2 infected H1HeLa cells; Cytotoxicity at > 10 uM. It counts as functional, cell-based. The conditions noted are these: Homo sapiens.
In assay [18] the test system is HeLa. Briefly: Tested for antirhinoviral activity of compound against HRV 9 infected H1HeLa cells; Cytotoxicity at > 10 uM. The assay is classed as functional. The note with it: Homo sapiens.
Assay [19] deals with HeLa. Described as §8. The assay is classed as functional. The note with it: Homo sapiens.
Assay [20] relates to HeLa. Described as §6. The assay is classed as functional, cell-based. The conditions noted are these: Homo sapiens.
The subject of assay [21] is HeLa. The description is as §1. It counts as functional. The note with it: Homo sapiens.

In the assay on HeLa [1], `CCOC(=O)/C=C/[C@H](CCC(N)=O)NC(=O)Cn1cccc(NC(=O)OCc2ccccc2)c1=O` came in with a CC50 greater than 10000 nM. The same compound gave a K obs / 1 in assay [2] of 348 M⁻¹ s⁻¹. This compound showed an EC50 with HeLa [3] greater than 10000 nM.

On to `CCOC(=O)/C=C/[C@H](CCC(N)=O)NC(=O)[C@H](Cc1ccccc1)n1cccc(NC(=O)OCc2ccccc2)c1=O`, for which the CC50 in the assay with HeLa [1] came out at 50000 nM. The compound also returned a K obs / 1 in assay [2] of 114000 M⁻¹ s⁻¹. The EC50 with HeLa [3] stood at 33 nM.

Turning to `CCOC(=O)/C=C/[C@H](CCC(N)=O)NC(=O)[C@@H]1CS[C@H]2CC[C@H](NC(=O)OCc3ccccc3)C(=O)N21`, the CC50 in the assay with HeLa [1] was greater than 10000 nM. The compound further registered a K obs / 1 in assay [2] of 26 M⁻¹ s⁻¹. In addition, the EC50 with HeLa [3] is greater than 10000 nM.

As to `CCOC(=O)/C=C/[C@H](CCC(N)=O)NC(=O)[C@@H]1CCc2ccc(NC(=O)OCc3ccccc3)c(=O)n21`, in the assay on HeLa [1], the CC50 was greater than 100000 nM. Besides, the K obs / 1 in [2] came out at 4540 M⁻¹ s⁻¹. The compound further showed an EC50 in the assay on HeLa [3] of 9000 nM.

With `CCOC(=O)/C=C/[C@H](C[C@@H]1CCNC1=O)NC(=O)[C@@H]1CCc2ccc(NC(=O)c3cc(C)on3)c(=O)n21`, the EC50 came to 16 nM in the assay on HeLa [4]; 43 nM with HeLa [5]; 162 nM in the assay on HeLa [7]; 41 nM in the assay on HeLa [8]; 121 nM with HeLa [9]; 72 nM in the assay on HeLa [11]. Also, the EC50 with HeLa [15] was determined as 162 nM; in the assay with HeLa [17], 37 nM; with HeLa [3], 162 nM; with HeLa [20], 58 nM. Further, the EC90 in the assay with HeLa [6] was 298 nM; in the assay with HeLa [10] it was 110 nM; in the assay on HeLa [12], 303 nM; in the assay with HeLa [13], 133 nM; in the assay with HeLa [14], 616 nM; with HeLa [16], 175 nM. Also, the EC90 was 257 nM with HeLa [18], 119 nM with HeLa [19] and 152 nM with HeLa [21]. Also, the CC50 in the assay on HeLa [1] was greater than 10000 nM. The compound also showed a K obs / 1 in [2] of 177000 M⁻¹ s⁻¹.

Source of the values: ChEMBL document CHEMBL1135218, “Structure-based design, synthesis, and biological evaluation of irreversible human rhinovirus 3C protease inhibitors. Part 7: structure-activity studies of bicyclic 2-pyridone-containing peptidomimetics” (Bioorg Med Chem Lett, 2002).
